One data set is filed under the species Homo sapiens. The data set can be described thus: Selectivity ratio of IC50 for JNK1 (unknown origin) to IC50 for JNK3 (unknown origin).
For data set [1], the target named is Mitogen-activated protein kinase 8 (Homo sapiens, UniProt P45983). The data set can be described thus: Inhibition of JNK1 (unknown origin)-mediated ATF2 Thr71 phosphorylation by HTRF assay. Put shortly: (§1)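 The kinase reaction used biotinylated ATF2 substrate with ATP. The phospho-Thr71-ATF2 product was detected by HTRF with a Europium-cryptate labeled anti-phospho-Thr71-ATF2 antibody. IC50 values are averages of two or more experiments.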

For data set [2], the target named is Mitogen-activated protein kinase 10 (Rattus norvegicus, UniProt P49187). The data set can be described thus: Inhibition of JNK3-mediated c-Jun phosphorylation in rat INS-1 cells after 3 hrs by ELISA. The format is cell-based, INS1.
In data set [3] the target is Mitogen-activated protein kinase 10 (Homo sapiens, UniProt P53779). The data set can be described thus: Inhibition of JNK3 (unknown origin)-mediated ATF2 Thr71 phosphorylation by HTRF assay. Put shortly:
as §1

Data set [4] is described as follows: Plasma concentration in C57BL6 mouse at 10 mg/kg, ip after 2 hrs. The format is ADME, organism-based. On the set-up: dose 10 mg/kg, route intraperitoneal. The method in brief:
(§2)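 C57Bl6 mice (n = 3) were given 10 mg/kg intraperitoneally. Blood and brain were collected 2 h later, and plasma was frozen at −80 °C. Plasma (1:5 v/v) and brain (1:5 w/v) were mixed with acetonitrile, and brain was probe-sonicated. Drug levels were measured by LC–MS/MS against standards prepared in plasma or in blank brain matrix.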

Data set [5] in a line: Drug uptake in C57BL6 mouse brain at 10 mg/kg, ip after 2 hrs. The class given is ADME, organism-based. More on the design: dose 10 mg/kg, route intraperitoneal. The settings on record: read-out: Drug uptake. Put shortly: as §2
A short description of data set [6]: Plasma clearance in Sprague-Dawley rat at 1 mg/kg, iv and 2 mg/kg, po. The class given is ADME, organism-based. The method in brief: (§3)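 Rats received compound intravenously at 1 mg/kg or by oral gavage at 2 mg/kg. Blood was sampled at 5, 15 and 30 min and at 1, 2, 4, 6 and 8 h into EDTA tubes, and plasma was obtained by centrifugation. Plasma proteins were precipitated with acetonitrile, and drug levels were quantified by LC–MS/MS.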

A short description of data set [7]: Oral bioavailability in Sprague-Dawley rat at 2 mg/kg. The settings on record: in vivo. The format is ADME, organism-based. Put shortly: as §3
Data set [8] is described as follows: Half life in Sprague-Dawley rat at 1 mg/kg, iv and 2 mg/kg, po. The class given is ADME, organism-based. Particulars: in vivo. The method in brief: as §3
Data set [9] can be described thus: AUC in Sprague-Dawley rat at 1 mg/kg, iv and 2 mg/kg, po. The settings on record: plasma. The class given is ADME, organism-based. The method in brief: as §3
The nature of data set [10]: Half life in rat liver microsomes. The format is ADME, Microsome.
Data set [11] in a line: Half life in human liver microsomes. The class given is ADME, Microsome.

Mitogen-activated protein kinase 10 (Rattus norvegicus, UniProt P49187), sequence (P49187 whole entry): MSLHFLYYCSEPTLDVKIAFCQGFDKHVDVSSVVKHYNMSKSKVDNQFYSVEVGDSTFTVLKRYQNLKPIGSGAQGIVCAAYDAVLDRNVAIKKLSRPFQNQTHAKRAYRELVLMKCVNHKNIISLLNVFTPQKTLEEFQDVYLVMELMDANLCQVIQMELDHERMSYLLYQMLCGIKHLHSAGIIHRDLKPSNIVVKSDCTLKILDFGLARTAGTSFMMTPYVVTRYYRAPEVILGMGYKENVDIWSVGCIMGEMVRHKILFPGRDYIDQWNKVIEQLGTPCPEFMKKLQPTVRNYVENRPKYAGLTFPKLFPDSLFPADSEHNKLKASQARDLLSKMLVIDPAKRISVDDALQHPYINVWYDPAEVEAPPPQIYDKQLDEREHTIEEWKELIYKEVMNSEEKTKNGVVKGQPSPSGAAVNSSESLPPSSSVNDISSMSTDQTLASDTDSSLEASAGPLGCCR
Mitogen-activated protein kinase 8, sequence (P45983 whole entry): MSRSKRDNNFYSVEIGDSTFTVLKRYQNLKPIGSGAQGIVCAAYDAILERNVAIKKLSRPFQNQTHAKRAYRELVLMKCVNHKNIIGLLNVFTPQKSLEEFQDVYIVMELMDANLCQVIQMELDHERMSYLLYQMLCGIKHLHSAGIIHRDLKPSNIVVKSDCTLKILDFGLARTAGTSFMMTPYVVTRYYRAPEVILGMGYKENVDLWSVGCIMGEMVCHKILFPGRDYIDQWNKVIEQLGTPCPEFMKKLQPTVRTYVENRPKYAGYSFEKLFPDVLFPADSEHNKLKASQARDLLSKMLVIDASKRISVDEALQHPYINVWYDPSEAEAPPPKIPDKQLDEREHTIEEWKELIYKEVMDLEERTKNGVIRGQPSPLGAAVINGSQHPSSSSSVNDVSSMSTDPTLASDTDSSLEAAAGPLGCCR
Mitogen-activated protein kinase 10 (Homo sapiens, UniProt P53779), sequence (P53779 whole entry): as the sequence (P49187 whole entry) above, with H27Q, S32Y, V33I, V34A counted along it

In the case of `O=C(NCCO)c1cccc(-n2ncc3cc(Nc4ccccc4Cl)ccc32)c1`, in the data set filed under Homo sapiens, the Ratio IC50 worked out at 5. Also, the IC50 in data set [1] is 800 nM; in [2] it was at least 20000 nM; in data set [3] it was 35 nM.

Regarding `O=C(NCCN1CCOCC1)c1cccc(-n2ncc3cc(Nc4ccccc4Cl)ccc32)c1`, in the data set listed under Homo sapiens, the Ratio IC50 was found to be 5. For the same molecule, the half-maximal inhibitory concentration (IC50) is 750 nM in data set [1], 4100 nM in [2] and 54 nM in data set [3]. For the same molecule, the values for the concentration at 2 h in data set [4] and in [5] were 560 nM and 550 nM, respectively.

For the molecule `O=C(NCCN1CCOCC1)c1cccc(-n2ncc3cc(Nc4c(Cl)cccc4Cl)ccc32)c1`, the Ratio IC50 in the data set listed under Homo sapiens was 5. Moreover, the IC50 was 1380 nM in [1] and 77 nM in data set [3].

For the molecule `O=C(NCCN1CCOCC1)c1cccc(-n2ncc3cc(Nc4ccccn4)ccc32)c1`, the Ratio IC50 in the data set filed under Homo sapiens amounted to 5. Besides, the figures for the IC50 in data set [1] and in data set [3] were 7100 nM and 1400 nM, respectively.

With `Cc1cccc(NC(=O)c2cccc(-n3ncc4cc(Nc5ccccc5C)ccc43)c2)c1`, the Ratio IC50 in the data set filed under Homo sapiens came out at 5. Moreover, the IC50 in data set [3] worked out at 250 nM.

As for `CCOc1ccc(NC(=O)c2cccc(-n3ncc4cc(Nc5ccccc5F)ccc43)c2)cc1OC`, in the data set listed under Homo sapiens, the Ratio IC50 came out at 5. Further, the half-inhibitory concentration (IC50) in data set [1] turned out to be 430 nM; in [3] it was 46 nM.

Regarding `O=C(NCCN1CCOCC1)c1cccc(-n2ncc3cc(Nc4ccccc4)cnc32)c1`, the Ratio IC50 in the data set listed under Homo sapiens was 10. The IC50 in data set [1] worked out at 1200 nM; in data set [3] it was 170 nM.

Molecule `COc1cc(NC(=O)c2cccc(-n3cc(Nc4nc5ccccc5[nH]4)cn3)c2)cc(OC)c1OC` gave an IC50 in data set [3] above 20000 nM.

For `Cc1cc(NC(=O)c2cccc(-n3ncc4cc(Nc5ccccc5F)ccc43)c2)ccc1N1CCOCC1`, in the data set listed under Homo sapiens, the Ratio IC50 was found to be 5. Besides, the IC50 in [1] was 170 nM; in [3] it was 38 nM.

Consider `Cc1cccc(Nc2ccc3c(cnn3-c3cccc(C(=O)NCCN4CCN(C5CCC5)CC4)c3)c2)c1Cl`, for which the Ratio IC50 in the data set listed under Homo sapiens amounted to 5. Also, the clearance in [6] was determined as 25 mL/min/kg. The half-maximal inhibitory concentration (IC50) in data set [1] was determined as 970 nM; in [3] it was 40 nM. In addition, the concentration at 2 h in [4] turned out to be 1200 nM; in data set [5], 3900 nM. For the same molecule, the bioavailability in data set [7] turned out to be 27%. Also, the half-life in data set [8] worked out at 198 min. The molecule also had an area under the curve (AUC) in data set [9] of 0.72 µM·h.

Consider `Cc1cccc(CC(=O)Nc2cnn(-c3cccc(C(=O)NC4CCOC(C)(C)C4)c3)c2)c1` (stereo not given), for which the Ratio IC50 in the data set listed under Homo sapiens was above 25. Moreover, the IC50 in data set [1] was at least 20000 nM; in data set [3], 1100 nM.

As to `O=C(NCCCN1CCOCC1)c1ccc(-n2ncc3cc(Nc4ccccc4Cl)ccc32)cc1`, the results for the IC50 in [1], in [2] and in [3] were 920 nM, at least 20000 nM and 33 nM, respectively. The results for the concentration at 2 h in [4] and in [5] were 240 nM and 690 nM, respectively.

Consider `O=C(NCCN1CCOCC1)c1cccc(-n2ncc3cc(Nc4ccccc4Cl)ncc32)c1`, for which the Ratio IC50 in the data set listed under Homo sapiens was 10. Moreover, the values for the IC50 in [1] and in data set [3] were 1300 nM and 80 nM, respectively.

Turning to `O=C(NCCCN1CCOCC1)c1cccc(-n2ncc3cc(Nc4ccccc4Cl)ccc32)c1`, in the data set listed under Homo sapiens, the Ratio IC50 amounted to 5. In data set [6], this molecule had a clearance of 123 mL/min/kg. Further, the IC50 came to 410 nM in data set [1] and 15 nM in [3]. Further, the values for the concentration at 2 h in data set [4] and in data set [5] were 280 nM and 570 nM, respectively. Moreover, the bioavailability in data set [7] is 6%. In addition, the half-life stood at 5.6 min in data set [10], 30 min in data set [8] and 8.6 min in data set [11]. The same molecule showed an exposure (AUC) in [9] of 0.01 µM·h.

Consider `Cc1cc(NC(=O)c2cccc(-n3ncc4cc(Nc5ccccc5Cl)ccc43)c2)ccc1N1CCOCC1`, for which, in the data set filed under Homo sapiens, the Ratio IC50 stood at 5. The IC50 in data set [1] was determined as 160 nM; in data set [3], 32 nM.

On to `O=C(NCCN1CCOCC1)c1cccc(-n2ncc3cc(Nc4ccccc4Cl)ccc32)n1`, for which the Ratio IC50 in the data set filed under Homo sapiens turned out to be 10. Moreover, the figures for the half-inhibitory concentration (IC50) in data set [1] and in data set [3] were 7010 nM and 640 nM, respectively.

As for `O=C(NCCN1CCOCC1)c1cc(-n2ncc3cc(Nc4c(Cl)cccc4Cl)ccc32)ccn1`, the Ratio IC50 in the data set listed under Homo sapiens was 10. The IC50 in data set [3] turned out to be 640 nM.

Consider `Cc1cccc(NC(=O)c2cccc(-n3ncc4cc(Nc5ccccc5F)ccc43)c2)c1`, for which the Ratio IC50 in the data set listed under Homo sapiens was 5. In addition, in [6], the clearance came to 79 mL/min/kg. The figures for the 50% inhibitory concentration (IC50) in data set [1] and in [3] were 470 nM and 120 nM, respectively. The concentration at 2 h worked out at 350 nM in [4] and 30 nM in data set [5]. This molecule also had a bioavailability in [7] of 7%. The half-life worked out at 6 min in data set [10], 18 min in data set [8] and 8.9 min in data set [11]. Besides, the area under the curve (AUC) in data set [9] was determined as 0.5 µM·h.

`COc1cc(NC(=O)c2cccc(-n3ncc4cc(Nc5ccccc5F)ccc43)c2)cc(OC)c1OC`: the Ratio IC50 in the data set filed under Homo sapiens is 5. In data set [6], the clearance was determined as 57 mL/min/kg. Moreover, the IC50 stood at 73 nM in data set [1] and 9 nM in data set [3]. Further, the concentration at 2 h in [4] was determined as 790 nM; in data set [5] it was 50 nM. In data set [7], this molecule came in with a bioavailability of 5%. The same molecule showed a half-life in data set [8] of 90 min. The AUC in data set [9] was found to be 0.05 µM·h.

Consider `CN1CCN(CCNC(=O)c2cccc(-n3ncc4cc(Nc5c(Cl)cccc5Cl)ccc43)c2)CC1`, for which, in the data set filed under Homo sapiens, the Ratio IC50 is 5. In addition, in data set [6], the clearance came out at 34 mL/min/kg. Further, the IC50 in data set [1] turned out to be 1200 nM; in data set [3], 50 nM. Besides, the results for the concentration at 2 h in data set [4] and in data set [5] were 2120 nM and 810 nM, respectively. In [7], the bioavailability stood at 20%. For the same molecule, the half-life in [8] amounted to 120 min. Moreover, the AUC in data set [9] came out at 0.38 µM·h.

Consider `O=C(NCCCN1CCOCC1)c1cccc(-n2ncc3cc(Nc4ccccc4F)ccc32)c1`, for which the Ratio IC50 in the data set listed under Homo sapiens stood at 5. In addition, in data set [3], the IC50 was determined as 22 nM.

As to `O=C(NCCN1CCOCC1)c1ccnc(-n2ncc3cc(Nc4ccccc4Cl)ccc32)c1`, the Ratio IC50 in the data set filed under Homo sapiens was 10. In data set [6], this molecule gave a clearance of 54 mL/min/kg. Also, the IC50 is 2300 nM in data set [1], 5300 nM in data set [2] and 120 nM in [3]. For the same molecule, the concentration at 2 h was 530 nM in data set [4] and 1400 nM in [5]. The bioavailability in data set [7] stood at 5%. This molecule also had a half-life in [8] of 30 min. For the same molecule, in [9], the exposure (AUC) was found to be 0.01 µM·h.

`COc1ccccc1Nc1ccc2c(cnn2-c2cccc(C(=O)NCCCN3CCOCC3)c2)c1`: the Ratio IC50 in the data set filed under Homo sapiens was 5. In data set [3], this molecule returned a half-maximal inhibitory concentration (IC50) of 43 nM.

Consider `COc1cc(NC(=O)c2cccc(-n3ncc4cc(Nc5ccccc5)ccc43)c2)cc(OC)c1OC`, for which the Ratio IC50 in the data set listed under Homo sapiens was 10. The 50% inhibitory concentration (IC50) in data set [1] is 200 nM; in data set [3], 24 nM. The half-life in [10] came to 5.8 min; in data set [11] it was 12.8 min.

In the case of `NC(=O)c1cccc(-n2ncc3cc(Nc4ccccc4F)ccc32)c1`, the Ratio IC50 in the data set filed under Homo sapiens is 5. Besides, the concentration for half-maximal inhibition (IC50) worked out at 730 nM in [1] and 63 nM in data set [3].

`COc1cc(NC(=O)c2cccc(-n3ncc4cc(Nc5ccccc5Cl)ccc43)c2)cc(OC)c1OC`: the Ratio IC50 in the data set filed under Homo sapiens was 5. For the same molecule, the results for the IC50 in data set [1] and in data set [3] were 93 nM and 12 nM, respectively.

In the case of `COc1cc(NC(=O)c2cccc(-n3ncc4cc(Nc5ccccc5C)ccc43)c2)cc(OC)c1OC`, in the data set filed under Homo sapiens, the Ratio IC50 worked out at 5. In data set [3], this molecule registered a concentration for half-maximal inhibition (IC50) of 59 nM.

Take `CN1CCN(CCNC(=O)c2cncc(-n3ncc4cc(Nc5c(Cl)cccc5Cl)ccc43)c2)CC1`: the Ratio IC50 in the data set filed under Homo sapiens was 10. This molecule registered an IC50 in data set [3] of 110 nM.

These data come from ChEMBL document CHEMBL2375283, “Design and synthesis of 1-aryl-5-anilinoindazoles as c-Jun N-terminal kinase inhibitors” (Bioorg Med Chem Lett, 2013).
